Screens: PubChem, Sanford-Burnham Center for Chemical Genomics
Diaph inh CS – counter-screen for diaphorase-based assays: diaphorase inhibitors and chemical oxidizers; diaphorase resazurin-to-resorufin fluorescence, NADH, 16 min; bacterial (C. kluyveri) enzyme, not human; inhibition, % at 20 µM; actives 0.69% (n = 190,000);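 active = primary screen inhibition at 20 µM above a set limit, cut at about 50% in these data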;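 also: plate controls were DMSO with full reaction for no effect and wells lacking NADH for full effect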
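Assay system – diaphorase enzyme from Clostridium kluyveri · Amount – diaphorase 0.14 U/mL (working solution) · Times – reaction incubation of 16 min at room temperature · Controls – No-NADH positive control and DMSO neutral control · Signal – resorufin fluorescence 544/590 nm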
HKDC1 inhibitor – inhibitors of human hexokinase HKDC1; Q2TB90; recombinant HKDC1, G6PDH/diaphorase resazurin coupled fluorescence; inhibition, % at 20 µM; actives 0.16% (n = 340,000); AID 493160;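 active = inhibition above about 35% when tested at 20 µM, limit read from the data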;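 also: plate controls were DMSO wells with enzyme for no effect and DMSO wells lacking enzyme for full effect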
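Material: recombinant HKDC1 hexokinase; Amount: HKDC1 at 5 µg/mL; Medium: Tris pH 8.0 buffer with MgCl2, Tween-20, BSA, BME; Schedule: 90 min reaction incubation at room temperature, dark; Technique: coupled resazurin fluorescence, excitation 525 nm, emission 613 nm.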
PfGluPho inh – PfG6PD (Plasmodium falciparum) enzyme inhibition; PfGluPho enzyme, NADPH resazurin-diaphorase fluorescence; inhibition, % at 20 µM; actives 0.78% (n = 350,000); AID 504690;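 active = inhibition reaching at least a set limit at 20 µM in the primary screen, cut at about 59% in these data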;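 also: 0% = DMSO wells with substrate and 100% = DMSO wells lacking glucose-6-phosphate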
Diaphorase act – counter-screen for diaphorase-based assays: diaphorase activators and chemical reducers | Diaphorase/resazurin coupled assay, resorufin fluorescence, 16 min; hits give high values; 1 = vehicle wells, 0 = NADH-free wells | activation factor at 20 µM | actives 0.005% (n = 190,000) | AID 1229;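 active = diaphorase activity raised at least twofold by the compound at 20 µM; inactive = activation factor below 2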
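Test system: Clostridium kluyveri diaphorase, purified enzyme; input: enzyme 0.07 U/mL final; buffer or medium: 50 mM HEPES pH 7.4 with 4.542 mM MgCl2, 0.005% Tween 20; also added: 0.114 mM NADH and 0.1 mM resazurin, final amounts; schedule: 16 min enzyme reaction, ambient temperature; technique: fluorescence of resorufin, 544 nm excitation, 590 nm emission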
G6PDH counter – counter-screen for G6PDH assay hits: L. mesenteroides G6PDH inhibition. Purified L. mesenteroides G6PDH, diaphorase/resazurin coupled fluorescence, 45 min. inhibition, % at 5 µM. actives 0.12% (n = 200,000). AID 1020; in the data active = inhibition above about 50%
PfG6PD confirm – PfG6PD inhibition, single-dose confirmed; inhibition, % at 20 µM; shares compounds with PfGluPho inh; actives 34% (n = 2,400); recombinant PfGluPho, NADPH-diaphorase-resazurin fluorescence; AID 504753;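 active = inhibition of at least 50% at 20 µM in any single replicate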;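 also: 0% = DMSO with substrate and 100% = DMSO lacking glucose-6-phosphate substrate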
Diaph ctr 10uM – inhibits diaphorase or oxidizes, flagging false PfG6PD hits | diaphorase-coupled resazurin reduction, fluorescence, NADPH 10 uM | inhibition, % at 20 µM | actives 39% (n = 820) | shares compounds with PfGluPho inh | AID 504862;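 active = average inhibition reaching 50% or more with the compound at 20 µM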;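 also: resorufin red fluorescence formed as diaphorase reduces resazurin using NADPH; 0% = DMSO with enzyme and 100% = DMSO without enzyme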
Diaphorase 30uM – inhibits diaphorase or oxidizes, flagging false PfG6PD hits | actives 29% (n = 820) | AID 504863 | shares compounds with PfGluPho inh | Diaphorase/resazurin coupled assay, resorufin fluorescence, 30 uM NADPH | inhibition, % at 20 µM;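 active = inhibition averaging 50% or more, tested at 20 µM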;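 also: 0% = DMSO with enzyme and 100% = DMSO wells lacking diaphorase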
* marks the source's active call; other numbers are inactive results; x = not tested or not shown. An excerpt weighted towards active compounds, which were near 1.3% of everything screened.

SMILES	Diaph inh CS	HKDC1 inhibitor	PfGluPho inh	Diaphorase act	G6PDH counter	PfG6PD confirm	others
Nc1cc(S(=O)(=O)N2CCOCC2)ccc1N1CCCCC1	x	-12	69*	x	x	36
CCCOCc1ccc(O)c2ncccc12	x	-17	-10	x	x	x
O=C(CSc1nnc(SCc2ccccc2Cl)s1)N/N=C/c1c[nH]c2ccccc12	23	-4	89*	0.8	-49	37
O=C(Nc1nnc(S(=O)(=O)N2CCCCCC2)s1)c1ccc(Cl)cc1	x	-2	80*	x	x	20
C[C@]12CC[C@@H]3c4cc(O)c(O)cc4CC[C@H]3[C@@H]1CC[C@@H]2O	66*	-6	97*	0.3	29	86*	Diaph ctr 10uM=28;Diaphorase 30uM=14
Cc1cc(C)n2c(=S)[nH]nc2n1	31	-2	71*	0.7	2	20
COc1ccc(-c2sc(Nc3ccccc3)n[n+]2-c2ccc(F)cc2)cc1Br	x	-4	12	x	x	x
O=c1[nH]c2ccccc2c(O)c1-[n+]1ccccc1	x	-8	40	x	x	x
O=C(Nc1sc2c(c1C(=O)O)CCCCC2)c1ccccc1F	16	-4	62*	0.8	-8	40
Cc1ccc2oc(=O)c3cnn(CC(=O)N4CCCCC4C)c3c2c1 (centres undefined)	13	-12	-30	0.9	6	x
CCOc1cc(CNc2ccc(O)cc2)cc(Br)c1OCc1ccccc1F	23	5	36	0.8	-14	x
CCOC(=O)c1cnc2ccc(OC)cc2c1Nc1ccc2c(c1)OCCO2	11	4	51	0.9	3	x
Cc1cc(C)c[n+](C2=C([O-])c3ccccc3C(=O)/C2=N\S(=O)(=O)c2cccs2)c1	22	15	66*	0.8	33	50*	Diaph ctr 10uM=50*;Diaphorase 30uM=44
Cc1ccc(NC2=C(NC(=O)c3ccccc3)C(=O)c3ccccc3C2=O)cc1Cl	42	27	86*	0.6	-20	63*	Diaph ctr 10uM=31;Diaphorase 30uM=18
CCN(CC)c1ccc(NC(=O)c2cccc(C)c2)cc1S(=O)(=O)Nc1ccccc1OC	16	-16	73*	0.8	-14	54*	Diaph ctr 10uM=-17;Diaphorase 30uM=-19
Clc1ccc(C2Nc3cccc4cccc(c34)N2)cc1	x	12	32	x	x	x
Cc1sc(NC(=O)c2ccccc2)c(C(=O)c2ccccc2)c1C	20	-18	63*	0.8	-15	37
O=C(CSC1=NS(=O)(=O)c2cc(Cl)ccc2N1)NCc1ccc(F)cc1	x	0	-19	x	x	x
Cc1ccc(Cn2c(=O)sc3ccccc3c2=O)cc1	16	-5	-5	0.8	-19	x
CC1=C(c2ccccc2)[N+](=O)C2(CCCC2)N1[O-]	15	-2	-2	0.9	-2	x
CSCCC(C(=O)OCC(=O)c1ccc(C)c(C)c1)N1C(=O)c2cc(Cl)c(Cl)cc2C1=O (centres undefined)	13	-5	-16	0.9	4	x
Cc1ccc(-n2c(N)c(C(=O)Nc3c(C)n(C)n(-c4ccccc4)c3=O)c3nc4ccccc4nc32)cc1	28	4	-1	0.7	-10	x
O=C(CN1CCN(c2ccc(O)cc2)CC1)Nc1ccccc1C(=O)NCCc1ccccc1	x	5	70*	x	x	34
O=C(O)c1ccc(-n2cc(-c3cc4ccccc4oc3=O)[nH]c2=S)cc1	23	-7	61*	0.8	2	25
O=C(Nc1scc(-c2ccccc2)c1C(=O)O)c1ccccc1F	x	-2	32	x	x	x
COc1ccc(C(=O)N/N=C/c2c[nH]c3ccccc23)cc1	x	-1	7	x	x	x
N#Cc1c2n(c3c(=O)[nH]cnc13)CCCC2	-6	-8	-2	1.1	2	x
COc1cccc(C(=O)Nc2sc3c(c2C#N)CCN(C(C)=O)C3)c1	11	-7	61*	0.9	5	36
Clc1cccc(Cl)c1CNc1ccc(N2CCCC2)cc1	76*	9	96*	0.2	14	55*	Diaph ctr 10uM=-1;Diaphorase 30uM=-2
